These results are taken from ChEMBL document CHEMBL1123939, “Evaluation of isomeric 4-(chlorohydroxyphenyl)-1,2,3,4-tetrahydroisoquinolines as dopamine D-1 antagonists” (J Med Chem, 1987).

What is called inhibition is the share of the control response that was lost under treatment.

Each structure is given as a SMILES string. Active and inactive are the calls of the source. The rule behind the calls is not given here.

What all share (format): protein assay
Experiment [1] deals with T1, Adenylate cyclase (Rattus norvegicus) (UniProt D4A3N4+P26770+Q04400+P26769+Q03343+P40146+Q8CFM9+P21932). The experiment in a line: Inhibition of dopamine sensitive adenylate cyclase at 1 uM; […].
The target in experiment [2] is T1, Adenylate cyclase (Rattus norvegicus). In words: Inhibition of dopamine sensitive adenylate cyclase at 10 uM.
Experiment [3] shares this target. In words: Inhibition of dopamine sensitive adenylate cyclase at 100 uM.
Experiment [4] shares this target. In words: Inhibition of dopamine sensitive adenylate cyclase at 30 uM.
The target is the same in experiment [5]. The experiment in a line: Inhibition of dopamine sensitive adenylate cyclase at 0.01 uM. An outline of the steps: (§1)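 Rat retinas homogenized in 150 vol/wt 2.0 mM Tris-HCl pH 7.4 with 2 mM EDTA. Incubated 20 min, 30 °C. Stopped with SDS/ATP/cyclic AMP containing [3H]cyclic AMP, then heated 85 °C, 2 min.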
The target is the same in experiment [6]. In words: Inhibition of dopamine sensitive adenylate cyclase at 0.1 uM. In a few lines: as §1
Experiment [7] has the same target. The experiment in a line: Inhibition of dopamine sensitive adenylate cyclase at 1 uM. In a few lines:
as §1

The target is the same in experiment [8]. In words: Inhibition of dopamine sensitive adenylate cyclase at 10 uM; No inhibition.
For experiment [9] the target is unchanged. The experiment in a line: Inhibition of dopamine sensitive adenylate cyclase at 100 uM; No inhibition.

Regarding `CN1Cc2ccccc2C(c2ccc(Cl)c(O)c2)C1` (stereo unspecified), the inhibition entry in experiment [1] is “inactive”. Further, the inhibition in [2] was 21%; in experiment [3], 57.9%; in experiment [4], 45.1%.

`CN1CCc2cc(Cl)c(O)cc2[C@@H](c2ccccc2)C1`: the inhibition in [5] came to 23.2%; in [6], 59.9%; in [7] it was 74.3%.

Turning to `Oc1cc(C2CNCc3ccccc32)ccc1Cl` (stereo unspecified), the inhibition result in experiment [1] was “inactive”. Moreover, the inhibition in experiment [2] was found to be 8.9%; in experiment [3] it was 26.3%.

Regarding `Oc1ccc(C2CNCc3ccccc32)cc1Cl` (stereo unspecified), the inhibition entry in experiment [1], in experiment [8] and in experiment [9] was “inactive” each time.

As for `Oc1cccc(C2CNCc3ccccc32)c1` (stereo unspecified), the inhibition entry in [1] was “inactive”. The inhibition in experiment [2] came to 8.8%; in experiment [3] it was 22.9%.
